Source: PubChem BioAssay
Beta2AR agonist – beta2AR agonists driving receptor internalization, primary screen, cell-based, FAP fluorogen, flow cytometry | response, % (no concentration beside the values) | Beta-2 adrenergic receptor (Homo sapiens), P07550 | Am2.2-beta2AR cells | actives 0.43% (n = 340,000);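 active = response above a set limit, near 3 SD of response in nonfluorescent compounds, cut at about 42% in these data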
Mdm2-MdmX inh – inhibitors of human Mdm2-MdmX association, primary screen, cell-based, luminescence, split luciferase, SaOS-2, uHTS; Protein Mdm4 (Homo sapiens) + E3 ubiquitin-protein ligase Mdm2 (Homo sapiens), …; SaOS-2 split-luciferase Mdm2/MdmX complementation; inhibition, % at 8 µM; actives 3% (n = 330,000);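 active = inhibition of at least 50% at 8 µM in the primary screen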
Target sequence (O15151 whole entry, looked up): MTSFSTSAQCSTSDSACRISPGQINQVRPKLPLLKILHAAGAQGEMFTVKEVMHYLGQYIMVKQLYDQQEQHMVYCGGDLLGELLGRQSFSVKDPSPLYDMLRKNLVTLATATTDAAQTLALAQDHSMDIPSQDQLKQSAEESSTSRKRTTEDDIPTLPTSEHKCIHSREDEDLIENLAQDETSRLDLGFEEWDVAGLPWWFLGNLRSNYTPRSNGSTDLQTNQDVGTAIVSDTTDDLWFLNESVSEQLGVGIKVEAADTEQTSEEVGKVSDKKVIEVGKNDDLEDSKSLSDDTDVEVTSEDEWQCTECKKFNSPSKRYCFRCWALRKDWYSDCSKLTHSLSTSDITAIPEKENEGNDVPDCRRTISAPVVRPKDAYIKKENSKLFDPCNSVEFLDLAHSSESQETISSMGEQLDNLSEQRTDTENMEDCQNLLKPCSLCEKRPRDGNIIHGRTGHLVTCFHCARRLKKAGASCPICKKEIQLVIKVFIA
Target sequence (Q00987 whole entry, looked up): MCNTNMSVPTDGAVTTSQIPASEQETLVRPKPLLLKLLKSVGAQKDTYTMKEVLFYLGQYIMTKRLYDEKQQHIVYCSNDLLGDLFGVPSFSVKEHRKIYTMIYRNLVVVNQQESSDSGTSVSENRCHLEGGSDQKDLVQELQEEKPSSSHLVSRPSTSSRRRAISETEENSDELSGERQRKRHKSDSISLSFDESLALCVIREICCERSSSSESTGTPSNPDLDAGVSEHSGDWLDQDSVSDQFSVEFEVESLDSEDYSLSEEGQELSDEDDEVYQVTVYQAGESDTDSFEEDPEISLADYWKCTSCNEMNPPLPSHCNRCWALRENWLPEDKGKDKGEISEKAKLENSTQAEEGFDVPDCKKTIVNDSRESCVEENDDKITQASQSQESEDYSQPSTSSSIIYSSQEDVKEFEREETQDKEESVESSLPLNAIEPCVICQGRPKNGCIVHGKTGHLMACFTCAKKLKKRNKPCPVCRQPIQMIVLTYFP
XBP1 UPR activ – activators of adaptive XBP1 UPR arm, primary screen, cell-based, CHO-XBP1 luciferase reporter, luminescence, uHTS; IRE1-XBP1 UPR activation; percent of tunicamycin response, DMSO as zero; activation, % at 20 µM; actives 0.33% (n = 330,000); AID 463104, 2010;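 active = versus positive control, 20 µM dose yields 30% or more activation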;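 note: 100% = tunicamycin at 10 µg/mL and 0% = DMSO only wells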
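Material: IRE1-XBP1 luciferase reporter CHO line / Quantity: one thousand reporter cells per well / Buffer or medium: F12 with 10% serum / Compound: 20 µM single concentration, DMSO 1% / Times: 6 h treatment, 37 °C / Detection: Steady-Glo luciferase glow luminescence, 10 min after reagent addition / Benchmarks: tunicamycin high, DMSO low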
Dynein transport – inhibitors of GR-EGFP nuclear translocation, primary screen, dynein cargo transport inhibitor project, imaging, high-content, 3617.4 mouse cells. actives 0.47% (n = 220,000). AID 1381, 2008. z-score, hits read low. test concentration mostly 20 µM; stimulated with dexamethasone, 1 µM; stronger effect = lower value;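 active = plate z-score of nuclear minus cytoplasmic receptor signal below a set negative limit, without overly bright fluorescence or cell loss, cut at about -3.5 in these data, passing the limit was not always enough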;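 note: z-score of nuclear minus cytoplasmic ring GR-EGFP intensity difference per well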
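Buffer or medium: tet-free medium with charcoal-stripped serum / Also added: dexamethasone agonist, 1.0 µM final, for 30 min / Timing: induction 48 h, compound 1 h, agonist 30 min / Measured by: high-content fluorescence imaging after fixation / Read-out: nuclear-to-cytoplasmic GR-EGFP distribution per well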
UPR CHOP act – activators of apoptotic CHOP UPR arm, primary screen, cell-based, CHO-CHOP luciferase reporter, luminescence, uHTS | actives 0.34% (n = 330,000) | activation, % at 10 µM | UPR activation; percent of tunicamycin response over DMSO baseline | AID 449763, 2010;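 active = at 10 µM dose, activation of 40% or more, normalized to positive control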;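 note: 100% = tunicamycin at 10 µg/mL and 0% = DMSO alone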
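measured by = luciferase luminescence | assay system = CHO-CHOP cells, stable luciferase reporter of PERK-eIF2a-CHOP signalling | amount = 500 reporter cells seeded per well | timing = 6 h compound exposure at 37 °C after overnight seeding | controls = positive tunicamycin 10 µg/mL, negative DMSO alone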
MDM2 E3 inh – MDM2-luciferase reporter signal enhancers, primary screen, MDM2 E3 ligase inhibitor project, cell-based, luminescence, 1536-well. cell-based MDM2 ubiquitination luciferase reporter, 2 h; 0 = plate control, 100 = twice control, blank-subtracted. AID 1230, 2008. actives 0.11% (n = 210,000). signal enhancement, % at 5 µM. E3 ubiquitin-protein ligase Mdm2 (Homo sapiens), Q00987;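 active = signal enhancement of 30% or more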;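 note: luminescence tracks abundance of the self-degrading MDM2-luciferase fusion protein; higher signal means inhibition of MDM2 E3 ligase activity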
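Timing – 2 h compound exposure at 37 °C · Assay system – mammalian cells stably expressing self-ubiquitinating, self-degrading MDM2 E3–luciferase fusion · Amount – 2000 cells seeded into each well · Measure – % luminescence enhancement versus blank-corrected plate control mean · Measured by – SteadyLite luminescence, 15 min reagent step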
Mdm2-MdmX conf – Mdm2-MdmX complex disruptors, retested hits, confirmation, luminescence, single concentration; shares compounds with Mdm2-MdmX inh; actives 55% (n = 10,000); inhibition, % at 8 µM; AID 489028, 2010; Mdm2-MdmX binding, luminescent assay; in the data active = inhibition above about 40%
FLuc counter – full-length luciferase signal inhibition, confirmation, counter-screen for Mdm2/MdmX interaction inhibitor project, cell-based, single concentration, SaOS-2; actives 77% (n = 6,200); AID 504607, 2011; inhibition, % at 8 µM; shares compounds with Mdm2-MdmX inh; SaOS-2 full-length luciferase counterscreen, luminescence;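 active = mean inhibition at 8 µM reaching about 37%, which flags the compound as non-specific, limit read from the data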;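 note: p53-null SaOS-2 cells with luciferase driven by a doxycycline-inducible promoter; compound on cells about two nights before reading with doxycycline added after day one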
Beta2AR ag CP1 – beta2AR agonists via receptor internalization, confirmation, cell-based, FAP fluorogen, flow cytometry, single point, cherry pick 1. shares compounds with Beta2AR agonist. Am2.2-beta2AR cells, FAP surface receptor; stronger effect = lower value. percent response (surface receptor), % at 10 µM. actives 25% (n = 1,100). AID 540358, 2011;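 active = surface receptor percent response at or below 58%, roughly 3 SD from nonfluorescent compounds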
B2AR FAP counter – counter-screen for beta-2AR agonists: fluorescence in Am2.2 cells; shares compounds with Beta2AR agonist; 1,100 tested, under 10 active; calls only at 10 µM; AID 588765; FAP fluorogen flow cytometry, fluorescence counterscreen; stronger effect = lower value;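 active = percent response below a set limit in fluorescence channel 1 and below 50% in channel 8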
Starred values were filed as active, the others as inactive; i = inactive; nt = no result shown. Sampled rows, rich in hits. Any-hit rate of the full collection: about 3.7%.

SMILES	Beta2AR agonist	Mdm2-MdmX inh	XBP1 UPR activ	Dynein transport	UPR CHOP act	MDM2 E3 inh	Mdm2-MdmX conf	FLuc counter	others
CCn1c(O)c(C(c2ccccn2)c2c(O)n(CC)c(=S)[nH]c2=O)c(=O)[nH]c1=S	4	8	2	0.033	-2	5	nt	nt
OC(c1cccc(Cl)c1)(c1cccc(Cl)c1)C1CN2CCC1CC2 (centres undefined)	59*	74*	3	0.75	1	-10	59*	56*	Beta2AR ag CP1=90;B2AR FAP counter=i
COC(=O)C1=C(c2cccc(C#N)c2)C[C@@H]2CC[C@H]1N2C(=O)NC(C)C	3	18	-3	nt	-1	nt	nt	nt
O=C1NCCN2CCCC12 (centres undefined)	8	8	-1	-0.58	1	-15	nt	nt
CCC1CN1P(=S)(N1CC1CC)N1CC1CC (centres undefined)	1	nt	nt	nt	nt	nt	nt	nt
c1ccc(NC2=NCCCS2)cc1	-7	19	0	nt	1	nt	nt	nt
CC(=O)OC(C)(C)/C=C/C(=O)[C@](C)(O)C1[C@H](O)C[C@@]2(C)C3CC=C4C(C[C@H](O)C(=O)C4(C)C)[C@]3(C)C(=O)C[C@]12C (some centres undefined)	66*	100*	-4	nt	36	nt	100*	1
CCCCCn1c(=O)c(C(=O)Nc2cnccn2)c(O)c2ccccc21	5	52*	-2	-0.65	14	1	48*	51*
CN1/C(=C\C=Nc2ccccc2)C(C)(C)c2ccccc21	-18	8	1	-0.79	1	-14	nt	nt
CCN(CC)c1ccc(CNCCc2ccccc2F)cc1	-4	54*	-1	-0.39	1	-4	48*	61*
COc1ccc(-c2cc(-c3ccccc3)[n+](C)c(-c3ccccc3)c2)cc1	-8	55*	2	-1.2	1	-24	36	52*
CCCCn1c(=O)c(C(=O)NCc2ccncc2)c(O)c2ccccc21	2	51*	9	-0.57	-3	-11	20	nt
C[C@]12CC[C@H](O)C[C@H]1CC[C@@H]1[C@@H]2CC[C@]2(C)[C@@H](C3=CC(=O)OC3)CC[C@]12O	-5	75*	-5	nt	2	nt	73*	53*
CN(C)c1ccc(C(=O)c2ccc(N(C)C)cc2)cc1	-10	28	7	-0.38	3	4	nt	nt
CNCCC(Oc1ccc(C(F)(F)F)cc1)c1ccccc1 (centres undefined)	9	51*	-7	-0.85	1	nt	17	nt	Beta2AR ag CP1=109;B2AR FAP counter=i
